In ChEMBL document CHEMBL4043106, “Selective opioid growth factor receptor antagonists based on a stilbene isostere” (Bioorg Med Chem, 2017):
Activity calls are given as the source filed them. The calls are words filed in the database; no cut-off is given here.

What was measured:
[1] = target: T1, Kappa-type opioid receptor (Homo sapiens, UniProt P41145); experiment: Agonist activity at kappa opioid receptor (unknown origin) up to 10 uM by GTPgammaS functional assay
In short: (§1)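 GTPγS functional assay at KOR, DOR and MOR, run in both agonist and antagonist modes, with test concentrations up to 10 μM.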

[2] = target: Delta-type opioid receptor (Homo sapiens) (UniProt P41143); experiment: Agonist activity at delta opioid receptor (unknown origin) up to 10 uM by GTPgammaS functional assay; in short: as §1
Chain of Delta-type opioid receptor (Homo sapiens) (P41143 whole entry): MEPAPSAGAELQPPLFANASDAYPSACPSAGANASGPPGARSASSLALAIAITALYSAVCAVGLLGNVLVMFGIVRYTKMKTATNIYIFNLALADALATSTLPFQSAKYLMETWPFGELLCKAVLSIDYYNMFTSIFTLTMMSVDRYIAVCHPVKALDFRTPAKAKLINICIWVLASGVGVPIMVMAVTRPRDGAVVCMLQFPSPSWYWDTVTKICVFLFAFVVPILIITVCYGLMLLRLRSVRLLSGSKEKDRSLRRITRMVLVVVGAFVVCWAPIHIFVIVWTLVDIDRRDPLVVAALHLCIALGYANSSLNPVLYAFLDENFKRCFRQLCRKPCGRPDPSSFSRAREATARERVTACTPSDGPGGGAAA

[3] = target: T2, Mu-type opioid receptor (Homo sapiens, UniProt P35372); experiment: Agonist activity at mu opioid receptor (unknown origin) up to 10 uM by GTPgammaS functional assay; in short: as §1
T2 sequence (P35372 whole entry): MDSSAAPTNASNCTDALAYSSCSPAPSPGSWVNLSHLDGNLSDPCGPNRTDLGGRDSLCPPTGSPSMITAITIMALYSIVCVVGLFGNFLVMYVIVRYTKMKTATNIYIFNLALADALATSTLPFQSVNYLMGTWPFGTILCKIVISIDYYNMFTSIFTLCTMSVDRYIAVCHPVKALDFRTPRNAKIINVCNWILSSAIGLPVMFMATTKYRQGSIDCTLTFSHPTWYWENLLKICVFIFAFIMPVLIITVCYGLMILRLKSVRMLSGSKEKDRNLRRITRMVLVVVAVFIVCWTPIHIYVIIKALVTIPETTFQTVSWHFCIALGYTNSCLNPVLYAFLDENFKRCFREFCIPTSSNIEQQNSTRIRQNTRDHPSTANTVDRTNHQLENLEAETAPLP

[4] = target: T1, Kappa-type opioid receptor; experiment: Antagonist activity at kappa opioid receptor (unknown origin) up to 10 uM by GTPgammaS functional assay; in short: as §1
[5] = target: Delta-type opioid receptor (Homo sapiens) (UniProt P41143); experiment: Antagonist activity at delta opioid receptor (unknown origin) up to 10 uM by GTPgammaS functional assay; in short: as §1
[6] = target: T2, Mu-type opioid receptor; experiment: Antagonist activity at mu opioid receptor (unknown origin) up to 10 uM by GTPgammaS functional assay; in short: as §1
[7] = target: T1, Kappa-type opioid receptor; experiment: Agonist activity at human kappa opioid receptor assessed as beta-arrestin recruitment up to 5 uM after 180 mins by chemiluminescence assay; conditions: 3 h
In short: (§2)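 Commercial β-arrestin kit using cells transfected with human MOR, DOR or KOR. Cells plated and held 48 h at 37°C in 5% CO2. Compound added for 180 min at 37°C, starting at 5 μM with 1:3 serial dilutions. Reference agonists were DADLE (DOR), Met5-enkephalin (MOR) and dynorphin A (KOR). Detection reagent then added for 1 h at room temperature in the dark; chemiluminescence read.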

[8] = target: Delta-type opioid receptor (Homo sapiens) (UniProt P41143); experiment: Agonist activity at human delta opioid receptor assessed as beta-arrestin recruitment up to 5 uM after 180 mins by chemiluminescence assay; in short: as §2
[9] = target: T2, Mu-type opioid receptor; experiment: Agonist activity at human mu opioid receptor assessed as beta-arrestin recruitment up to 5 uM after 180 mins by chemiluminescence assay; in short: as §2
[10] = species on record: Chlorocebus aethiops; experiment: Antagonist activity at OGFR in African green monkey COS7 cells harboring OGF assessed as increase in cell growth at 1 uM after 72 hrs by hemacytometric method
In short: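 COS-7 cells grown in DMEM with 10% fetal calf serum and antibiotics at 37°C, 5% CO2. Seeded at 20,000 cells/well and counted 24 h later as time 0. Treated with 1 μM compound or sterile water vehicle; growth counted at 72 h.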

[11] = target: T3, Opioid growth factor receptor (Homo sapiens) (UniProt Q9NZT2); experiment: Antagonist activity at OGFR in human SKOV3 cells assessed as increase in cell growth at 10 uM after 24 hrs by hemacytometric method; assay type: cell-based
T3 sequence (whole entry): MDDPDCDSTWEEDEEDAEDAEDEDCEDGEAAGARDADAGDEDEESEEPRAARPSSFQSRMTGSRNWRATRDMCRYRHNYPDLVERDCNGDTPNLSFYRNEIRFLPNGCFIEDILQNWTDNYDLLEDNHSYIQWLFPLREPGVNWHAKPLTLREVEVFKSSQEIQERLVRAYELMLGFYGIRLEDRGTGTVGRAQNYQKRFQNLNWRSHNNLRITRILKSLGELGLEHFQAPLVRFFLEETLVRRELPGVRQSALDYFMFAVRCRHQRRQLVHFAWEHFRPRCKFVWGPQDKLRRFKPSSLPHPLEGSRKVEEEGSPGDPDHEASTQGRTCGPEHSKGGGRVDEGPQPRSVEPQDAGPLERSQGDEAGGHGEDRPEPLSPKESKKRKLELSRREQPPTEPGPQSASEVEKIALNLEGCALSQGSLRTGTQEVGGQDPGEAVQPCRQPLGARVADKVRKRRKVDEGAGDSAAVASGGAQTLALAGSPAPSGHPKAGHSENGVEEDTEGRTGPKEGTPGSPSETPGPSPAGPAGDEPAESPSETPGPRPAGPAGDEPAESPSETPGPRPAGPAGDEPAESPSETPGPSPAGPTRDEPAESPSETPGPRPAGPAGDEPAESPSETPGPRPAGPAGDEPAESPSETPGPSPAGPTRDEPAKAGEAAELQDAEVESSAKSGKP
In short: (§3)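 SKOV-3 ovarian cancer cells in RPMI 1640 with 10% fetal calf serum and antibiotics at 37°C, 5% CO2. Seeded at 20,000 cells/well and counted after 24 h for time 0. Compound or sterile water given either continuously (24 h daily) or pulsed for 6 h every 48 h. Cells counted at 96 and 120 h; concentration series used for the dose-response.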

[12] = target: T3, Opioid growth factor receptor (Homo sapiens); experiment: Antagonist activity at OGFR in human SKOV3 cells assessed as cell growth inhibition at 10 uM treated as pulsed dose of 6 hrs every other day by hemacytometric method; assay type: cell-based; in short: as §3
[13] = species on record: Chlorocebus aethiops; experiment: Antagonist activity at OGFR in African green monkey COS7 cells harboring OGF assessed as increase in cell growth at 1 uM after 72 hrs by BrdU incorporation assay
In short: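 COS-7 cells on coverslips exposed to compound (1 μM) for 24 h. BrdU added in fresh DMEM for 3 h, then cells stained with DAPI counterstain. At least 100 cells per treatment scored blind for BrdU incorporation; growth evaluated at 72 h.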

[14] = target: T3, Opioid growth factor receptor (Homo sapiens); experiment: Antagonist activity at OGFR in human SKOV3 cells assessed as cell growth inhibition at 10 uM treated as pulsed dose of 6 hrs every other day measured at 120 hrs post dose by hemacytometric method; assay type: cell-based; in short: as §3
[15] = target: T3, Opioid growth factor receptor (Homo sapiens); experiment: Antagonist activity at OGFR in human SKOV3 cells assessed as increase in cell growth at 0.1 to 10 uM treated continuously for 24 hrs measured at 120 hrs post dose by hemacytometric method; assay type: cell-based; in short: as §3
[16] = target: T3, Opioid growth factor receptor (Homo sapiens); experiment: Antagonist activity at OGFR in human SKOV3 cells assessed as cell growth inhibition at 5 to 10 uM treated as pulsed dose of 6 hrs every other day measured at 120 hrs post dose by hemacytometric method; assay type: cell-based; in short: as §3

T1 sequence (P41145 whole entry): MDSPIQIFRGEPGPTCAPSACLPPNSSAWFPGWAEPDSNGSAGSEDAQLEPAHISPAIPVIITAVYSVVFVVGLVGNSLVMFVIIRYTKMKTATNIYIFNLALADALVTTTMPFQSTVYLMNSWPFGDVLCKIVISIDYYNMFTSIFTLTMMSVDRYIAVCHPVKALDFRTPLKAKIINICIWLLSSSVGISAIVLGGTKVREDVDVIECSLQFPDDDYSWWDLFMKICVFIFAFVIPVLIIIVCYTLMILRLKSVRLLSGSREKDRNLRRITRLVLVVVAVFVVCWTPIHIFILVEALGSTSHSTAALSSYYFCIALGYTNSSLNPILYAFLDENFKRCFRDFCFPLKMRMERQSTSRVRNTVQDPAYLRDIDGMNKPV

Compound: COc1cc(NC(=O)c2cc(O)c(O)c(CC=C(C)C)c2)c(C/C=C(\C)CCC=C(C)C)c(OC)c1
- Activity [1]: Not Active
- Activity [2]: inactive
- Activity [3]: inactive
- inhibition [4]: inactive
- inhibition [5]: inactive
- inhibition (INH) [6]: Not Active
- Activity [7]: Not Active
- Activity [8]: inactive
- Activity [9]: inactive
- Cell growth increase (active/not active) [10]: Active

Compound: COc1cc(NC(=O)c2ccc(O)c(O)c2CC=C(C)C)c(C/C=C(\C)CCC=C(C)C)c(OC)c1
- Activity [1]: Not Active
- Activity [2]: inactive
- Activity [3]: inactive
- inhibition [4]: inactive
- inhibition [5]: inactive
- inhibition (INH) [6]: Not Active
- Activity [7]: Not Active
- Activity [8]: inactive
- Activity [9]: inactive
- Cell growth increase (active/not active) [10]: Active
- inhibition [11]: Active
- growth inhibition (GI) [12]: Active

Compound: COc1cc(/C=C/c2ccc(O)c(O)c2CC=C(C)C)c(C/C=C(\C)CCC=C(C)C)c(OC)c1
- Cell growth increase (active/not active) [10]: Active

Compound: O=C1CC[C@@]2(O)[C@H]3Cc4ccc(O)c5c4[C@@]2(CCN3CC2CC2)[C@H]1O5
- Cell growth increase (active/not active) [10]: Active
- growth inhibition (GI) [12]: Active

Compound: COc1cc(OC)c(C/C=C(\C)CCC=C(C)C)c(C(=O)Nc2ccc(O)c(O)c2CC=C(C)C)c1
- Activity [1]: Not Active
- Activity [2]: inactive
- Activity [3]: inactive
- inhibition [4]: inactive
- inhibition [5]: inactive
- inhibition (INH) [6]: Not Active
- Activity [7]: Not Active
- Activity [8]: inactive
- Activity [9]: inactive
- inhibition [13]: inactive
- inhibition [11]: Active
- growth inhibition (GI) [12]: Active
- growth inhibition (GI) [14]: Active

Compound: COc1cc(/C=C/c2cc(O)c(O)c(CC=C(C)C)c2)c(C/C=C(\C)CCC=C(C)C)c(OC)c1
- Cell growth increase (active/not active) [10]: inactive

Compound: COc1cc(OC)c(C/C=C(\C)CCC=C(C)C)c(C(=O)Nc2cc(O)c(O)c(CC=C(C)C)c2)c1
- Activity [1]: Not Active
- Activity [2]: inactive
- Activity [3]: inactive
- inhibition [4]: inactive
- inhibition [5]: inactive
- inhibition (INH) [6]: Not Active
- Activity [7]: Not Active
- Activity [8]: inactive
- Activity [9]: inactive
- inhibition [13]: Active
- inhibition [11]: Active
- growth inhibition (GI) [12]: Active
- inhibition [15]: Active
- growth inhibition (GI) [16]: Active
